Experimental data: ChEMBL document CHEMBL3872205, “Design, synthesis and evaluation of novel potent angiotensin II receptor 1 antagonists” (Eur J Med Chem, 2016)

Assays:
[1] = Half life in Wistar rat Heart at 15 mg/kg, po by HPLC analysis; format: ADME, organism-based
Method in brief: (§1)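 Tissue distribution in male Wistar rats given oral 10, 15 or 30 mg/kg; heart, liver, spleen, lung, kidney and brain collected predose and 0.5–72 h post-dose (n = 6 per time). Tissue rinsed in saline, homogenised 0.25 g/1 mL saline, methanol extraction, dried under nitrogen, reconstituted in methanol. Analysis by reverse-phase C18 HPLC, acetonitrile/water 60:40, 1.0 mL/min, ambient temperature.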

[2] = Tmax in Wistar rat Heart at 30 mg/kg, po by HPLC analysis; format: ADME, organism-based
Method in brief: (§2)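 Male Wistar rats (180 ± 20 g) received a single oral dose of 10, 15 or 30 mg/kg. Tissues were collected at 0, 0.5, 1, 2, 4, 6, 8, 12, 24, 48 and 72 h (n = 6 per point). Samples of 0.25 g were rinsed, then homogenized in saline (0.25 g/1 mL) and centrifuged at 10,000 × g. Supernatant was methanol-extracted, dried under nitrogen at 50 °C and reconstituted in methanol. Analysis was by C18 HPLC (acetonitrile 60% / water 40%, 1.0 mL/min).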

[3] = Toxicity in ig dosed ICR mouse assessed as mortality after 2 weeks; format: organism-based; conditions: in vivo, po
[4] = MRT (0 to infinity) in Wistar rat kidney at 10 mg/kg, po by HPLC analysis; format: ADME, organism-based; method in brief: as §2
[5] = MRT (0 to infinity) in Wistar rat brain at 30 mg/kg, po by HPLC analysis; format: ADME, organism-based; method in brief: as §2
[6] = Half life in Wistar rat kidney at 10 mg/kg, po by HPLC analysis; format: ADME, organism-based; method in brief: as §1
[7] = Tmax in Wistar rat brain at 10 mg/kg, po by HPLC analysis; format: ADME, organism-based; method in brief: as §2
[8] = Tmax in Wistar rat kidney at 10 mg/kg, po by HPLC analysis; format: ADME, organism-based; method in brief: as §2
[9] = Cmax in Wistar rat kidney at 15 mg/kg, po by HPLC analysis; format: ADME, organism-based; parameters: dose 15 mg/kg, route oral; method in brief: as §1
[10] = Half life in Wistar rat plasma at 10 mg/kg, po by HPLC analysis; format: ADME, organism-based
[11] = MRT (0 to 72 hrs) in Wistar rat liver at 10 mg/kg, po by HPLC analysis; format: ADME, organism-based; method in brief: as §1
[12] = Cmax in Wistar rat kidney at 30 mg/kg, po by HPLC analysis; format: ADME, organism-based; parameters: dose 30 mg/kg, route oral; method in brief: as §1
[13] = MRT (0 to infinity) in Wistar rat Heart at 10 mg/kg, po by HPLC analysis; format: ADME, organism-based; method in brief: as §2
[14] = AUC (0 to 72 hrs) in Wistar rat liver at 30 mg/kg, po by HPLC analysis; format: ADME, organism-based; parameters: time < 72 hr, dose 30 mg/kg, route oral
Method in brief: (§3)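 Wistar rats (180 ± 20 g) were dosed orally at 10, 15 or 30 mg/kg. Heart, liver, spleen, lung, kidney and brain were collected at 0–72 h (n = 6 per point). Tissue was rinsed, blotted and homogenized in saline (0.25 g/1 mL), then spun at 10,000 × g. Supernatant was methanol-extracted, dried under nitrogen at 50 °C, reconstituted in methanol and run on C18 HPLC (acetonitrile 60%/water 40%, 1.0 mL/min).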

[15] = MRT (0 to 72 hrs) in Wistar rat plasma at 15 mg/kg, po by HPLC analysis; format: ADME, organism-based
Method in brief: (§4)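 Male Wistar rats (180 ± 20 g), 6 per dose group, each given a single oral dose. Blood was drawn by retro-orbital puncture into heparin at predose and at 0.5, 1, 2, 4, 6, 8, 12, 24, 48 and 72 h, then spun at 4000 × g and 4 °C. Plasma with internal standard was acetonitrile-precipitated, filtered and run on reverse-phase C18 HPLC (0.02 mol/L KH2PO4 55% / acetonitrile 45%, 1.0 mL/min). Calibration standards were 0.1–10 µg/mL, fitted by peak-height ratio with 1/conc² weighting.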

[16] = MRT (0 to infinity) in Wistar rat lung at 15 mg/kg, po by HPLC analysis; format: ADME, organism-based; method in brief: as §2
[17] = MRT (0 to 72 hrs) in Wistar rat spleen at 15 mg/kg, po by HPLC analysis; format: ADME, organism-based; method in brief: as §2
[18] = Half life in Wistar rat kidney at 30 mg/kg, po by HPLC analysis; format: ADME, organism-based; method in brief: as §1
[19] = MRT (0 to 72 hrs) in Wistar rat liver at 30 mg/kg, po by HPLC analysis; format: ADME, organism-based; method in brief: as §2
[20] = Cmax in Wistar rat brain at 15 mg/kg, po by HPLC analysis; format: ADME, organism-based; parameters: dose 15 mg/kg, route oral; method in brief: as §3
[21] = MRT (0 to 72 hrs) in Wistar rat kidney at 10 mg/kg, po by HPLC analysis; format: ADME, organism-based; method in brief: as §1
[22] = Cmax in Wistar rat lung at 10 mg/kg, po by HPLC analysis; format: ADME, organism-based; parameters: dose 10 mg/kg, route oral; method in brief: as §1
[23] = Half life in Wistar rat plasma at 30 mg/kg, po by HPLC analysis; format: ADME, organism-based
[24] = MRT (0 to infinity) in Wistar rat brain at 10 mg/kg, po by HPLC analysis; format: ADME, organism-based; method in brief: as §2
Mus musculus = assay: Toxicity in ICR mouse assessed as change in body weight at 1200 mg/kg, po after 2 weeks; format: organism-based; conditions: in vivo, 336 h
[25] = Cmax in Wistar rat plasma at 15 mg/kg, po by HPLC analysis; format: ADME, organism-based; parameters: dose 15 mg/kg, route oral
[26] = Cmax in Wistar rat liver at 15 mg/kg, po by HPLC analysis; format: ADME, organism-based; parameters: dose 15 mg/kg, route oral; method in brief: as §1
[27] = Toxicity in ICR mouse assessed as mortality at 1200 mg/kg, ig after 2 weeks; format: organism-based; conditions: in vivo, po
[28] = MRT (0 to infinity) in Wistar rat plasma at 15 mg/kg, po by HPLC analysis; format: ADME, organism-based; method in brief: as §4
[29] = MRT (0 to 72 hrs) in Wistar rat Heart at 10 mg/kg, po by HPLC analysis; format: ADME, organism-based; method in brief: as §1
[30] = AUC (0 to infinity) in Wistar rat brain at 30 mg/kg, po by HPLC analysis; format: ADME, organism-based; parameters: dose 30 mg/kg, route oral, time infinity; method in brief: as §3
[31] = MRT (0 to 72 hrs) in Wistar rat spleen at 30 mg/kg, po by HPLC analysis; format: ADME, organism-based; method in brief: as §2
[32] = Half life in Wistar rat lung at 30 mg/kg, po by HPLC analysis; format: ADME, organism-based; method in brief: as §1
[33] = Half life in Wistar rat Heart at 10 mg/kg, po by HPLC analysis; format: ADME, organism-based; method in brief: as §1
[34] = Tmax in Wistar rat kidney at 15 mg/kg, po by HPLC analysis; format: ADME, organism-based; method in brief: as §2
Rattus norvegicus = assay: Antihypertensive activity in spontaneous hypertensive rat model assessed as reduction in mean blood pressure at 10 mg/kg, po after 4 hrs; format: functional
Method in brief: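 Male SHRs (250 ± 20 g) were randomized, 6 per group. Compound was suspended in 0.5% sodium carboxymethyl cellulose and given orally; vehicle-only negative control. Mean blood pressure was calculated as (SBP − DBP)/3 + DBP from systolic and diastolic readings over the time course. Data are mean ± SD, with p < 0.05 taken as significant.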

[35] = Tmax in Wistar rat liver at 15 mg/kg, po by HPLC analysis; format: ADME, organism-based; method in brief: as §2
[36] = Tmax in Wistar rat plasma at 15 mg/kg, po by HPLC analysis; format: ADME, organism-based; method in brief: as §4

CCCCC1=NC2(CCCC2)C(=O)N1Cc1ccc2c(ccn2-c2ccccc2-c2nnn[nH]2)c1
half-life [1]: 15.8 h
Tmax [2]: 4.8 h
LD50 at 336 h [3]: 1550 mg/kg
MRT inf [4]: 25.3 h
MRT inf [5]: 9.02 h
half-life [6]: 26.9 h
Tmax [7]: 6.67 h
Tmax [8]: 1.17 h
Cmax [9]: 210 ng/mL
half-life [10]: 9.93 h
MRT last [11]: 4.93 h
Cmax [12]: 396 ng/mL
MRT inf [13]: 12 h
AUC(0-t) at 72 h [14]: 14500 ng·h/mL
MRT last [15]: 10.2 h
MRT inf [16]: 3.64 h
MRT last [17]: 9.71 h
half-life [18]: 22.4 h
MRT last [19]: 6.3 h
Cmax [20]: 93.3 ng/mL
MRT last [21]: 21 h
Cmax [22]: 62.1 ng/mL
half-life [23]: 9.93 h
MRT inf [24]: 8.1 h
Activity (Mus musculus): Non-Toxic
Cmax [25]: 2950 ng/mL
Cmax [26]: 1230 ng/mL
mortality at 336 h [27]: 0%
MRT inf [28]: 13.7 h
MRT last [29]: 7.68 h
AUC(0-inf) [30]: 1790 ng·h/mL
MRT last [31]: 13.3 h
half-life [32]: 2.35 h
half-life [33]: 16.9 h
Tmax [34]: 2.33 h
Activity (Rattus norvegicus): 28.39 mmHg
Tmax [35]: 2 h
Tmax [36]: 4.33 h
